Laboratory results taken from ChEMBL document CHEMBL1287776, “Synthesis and biological evaluations of P4-benzoxaborole-substituted macrocyclic inhibitors of HCV NS3 protease” (Bioorg Med Chem Lett, 2010).

Experiments:
Rattus norvegicus [1] = species on record: Rattus norvegicus; assay: Metabolic absorption in rat; assay type: ADME, organism-based; conditions: in vivo
Procedure, shortened: (§1)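 Rat pharmacokinetics with blood drawn from both the jugular and portal veins after oral dosing, with IV dosing as reference. Absorption is calculated from portal vein drug levels. Oral bioavailability is calculated from jugular vein levels, each compared with levels after IV administration.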

Hepatitis C virus [2] = assay: Antiviral activity against HCV 1b infected in human Huh-7 cells after 48hrs by luciferase assay; assay type: functional, organism-based, Hepacivirus hominis; conditions: genotype 1b, Huh-7, 48 h
Procedure, shortened: (§2)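 Subgenomic (NS3-NS5B) luciferase replicon cells for genotype 1a or 1b. The 1b ET line is stably transfected with a firefly luciferase-ubiquitin-neo replicon carrying cell culture adaptive mutations. Cells are seeded at 5 × 10³/well onto compounds in 1% DMSO final. Luciferase is read after 48 h. EC50 comes from an 11-point, 3-fold dilution curve, as % inhibition versus no-compound control, with a four-parameter logistic fit.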

Hepatitis C virus [3] = assay: Antiviral activity against HCV 1a infected in human Huh-7 cells after 48hrs by luciferase assay; assay type: functional, organism-based, Hepacivirus hominis; conditions: subtype 1a, Huh-7, 48 h; procedure, shortened: as §2
[4] = Inhibition of HCV 1a NS3/4A protease by FRET assay; set-up: species or system Hepatitis C virus subtype 1a
Procedure, shortened: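 FRET assay with the genotype 1a NS3/4A protease domain and a fluorogenic peptide substrate. Buffer is 50 mM HEPES, 20% sucrose, 5 mM DTT and 0.05% NP-40. Initial rates are read at ex 490/em 520 nm. IC50 values are means of duplicate or triplicate experiments.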

[5] = (§3) Oral bioavailability in rat; assay type: ADME, organism-based; conditions: in vivo; procedure, shortened: as §1
Rattus norvegicus [6] = assay: as §3; assay type: ADME, organism-based; conditions: in vivo, BLD = below limit of detection; procedure, shortened: as §1

Compound | Activity (Rattus norvegicus [1]) [%] | EC50 (Hepatitis C virus [2]) [nM] | EC50 (Hepatitis C virus [3]) [nM] | IC50 [4] [nM] | bioavailability [5] [%] | Activity (Rattus norvegicus [1]; BLD = below limit of detection) | F (Rattus norvegicus [6])
O=C(Nc1ccc2c(c1)B(O)OC2)N[C@H]1CCCCC/C=C\[C@@H]2C[C@@]2(C(=O)NS(=O)(=O)C2CC2)NC(=O)C2C[C@@H](OC(=O)N3Cc4cccc(F)c4C3)CN2C1=O (some centres undefined) | 0.9 | 3.7 | 159 | 0.4 | 0.5 |  | 
O=C(N[C@H]1CCCCC/C=C\[C@@H]2C[C@@]2(C(=O)NS(=O)(=O)C2CC2)NC(=O)C2C[C@@H](OC(=O)N3Cc4cccc(F)c4C3)CN2C1=O)Oc1ccc2c(c1)B(O)OC2 (some centres undefined) |  | 15 | 661 | 1.6 |  |  | 
O=C(N[C@H]1CCCCC/C=C\[C@@H]2C[C@@]2(C(=O)NS(=O)(=O)C2CC2)NC(=O)C2C[C@@H](OC(=O)N3Cc4cccc(F)c4C3)CN2C1=O)Oc1ccc2c(c1)COB2O (some centres undefined) |  | 172 | 3550 | 2.4 |  |  | 
O=C(Nc1cc2c(cc1F)COB2O)N[C@H]1CCCCC/C=C\[C@@H]2C[C@@]2(C(=O)NS(=O)(=O)C2CC2)NC(=O)C2C[C@@H](OC(=O)N3Cc4cccc(F)c4C3)CN2C1=O (some centres undefined) |  | 1.5 | 35 | < 0.2 |  |  | 
COc1cnc(O[C@@H]2CC3C(=O)N[C@]4(C(=O)NS(=O)(=O)C5CC5)C[C@H]4/C=C\CCCCC[C@H](NC(=O)Nc4ccc5c(c4)B(O)OC5)C(=O)N3C2)c2cc(Cl)ccc12 (some centres undefined) |  | 3.9 | 60.3 | 0.6 |  |  | 
COc1cnc(O[C@@H]2CC3C(=O)N[C@]4(C(=O)NS(=O)(=O)C5CC5)C[C@H]4/C=C\CCCCC[C@H](NC(=O)NCc4ccc5c(c4)B(O)OC5)C(=O)N3C2)c2cc(Cl)ccc12 (some centres undefined) |  | 3.9 | 50.1 | 0.4 |  |  | 

The next compounds have a lower EC50 (Hepatitis C virus [2]) than those just listed; values first:

Activity (Rattus norvegicus [1]) [%] | EC50 (Hepatitis C virus [2]) [nM] | EC50 (Hepatitis C virus [3]) [nM] | IC50 [4] [nM] | bioavailability [5] [%] | Activity (Rattus norvegicus [1]; BLD = below limit of detection) | F (Rattus norvegicus [6]) | Compound
 | 1.4 | 2.3 | 10 |  |  |  | COc1ccc2c(O[C@@H]3C[C@H]4C(=O)N[C@]5(C(=O)NS(=O)(=O)C6CC6)C[C@H]5/C=C\CCCCN(C)C(=O)[C@@H]4C3)cc(-c3nc(C(C)C)cs3)nc2c1C [SIMEPREVIR]
 | 1.2 | 20 | 0.4 |  |  |  | CC1OB(O)c2cc(NC(=O)N[C@H]3CCCCC/C=C\[C@@H]4C[C@@]4(C(=O)NS(=O)(=O)C4CC4)NC(=O)C4C[C@@H](OC(=O)N5Cc6cccc(F)c6C5)CN4C3=O)c(F)cc21 (some centres undefined)
 | 1.2 | 12.5 | 5.6 |  |  |  | COc1ccc2c(O[C@@H]3CC4C(=O)N[C@]5(C(=O)NS(=O)(=O)C6CC6)C[C@H]5/C=C\CCCCC[C@H](NC(=O)Nc5ccc6c(c5)B(O)OC6)C(=O)N4C3)cc(-c3nc(C(C)C)cs3)nc2c1C (some centres undefined)
17.4 | 1.1 | 1 | 0.4 | 20 |  |  | CC(C)(C)OC(=O)N[C@H]1CCCCC/C=C\[C@@H]2C[C@@]2(C(=O)NS(=O)(=O)C2CC2)NC(=O)[C@@H]2C[C@@H](OC(=O)N3Cc4cccc(F)c4C3)CN2C1=O [DANOPREVIR]
0.6 | 0.9 | 160 | 0.4 | 0.7 |  |  | O=C(NCc1ccc2c(c1)B(O)OC2)N[C@H]1CCCCC/C=C\[C@@H]2C[C@@]2(C(=O)NS(=O)(=O)C2CC2)NC(=O)C2C[C@@H](OC(=O)N3Cc4cccc(F)c4C3)CN2C1=O (some centres undefined)
 | 0.5 | 4.2 | 4.1 |  | BLD | BLD | COc1ccc2c(O[C@@H]3CC4C(=O)N[C@]5(C(=O)NS(=O)(=O)C6CC6)C[C@H]5/C=C\CCCCC[C@H](NC(=O)NCc5ccc6c(c5)B(O)OC6)C(=O)N4C3)cc(-c3nc(C(C)C)cs3)nc2c1C (some centres undefined)
